Source: ChEMBL document CHEMBL1133680, “Benzo[c]quinolizin-3-ones: a novel class of potent and selective nonsteroidal inhibitors of human steroid 5alpha-reductase 1” (J Med Chem, 2000)

Assays:
[1] = molecular target: T1, 3-oxo-5-alpha-steroid 4-dehydrogenase 1 (Homo sapiens, UniProt P18405); test: Inhibition of recombinant steroid 5-alpha-reductase type I expressed in CHO cells; format: cell-based
T1 sequence (P18405 whole entry): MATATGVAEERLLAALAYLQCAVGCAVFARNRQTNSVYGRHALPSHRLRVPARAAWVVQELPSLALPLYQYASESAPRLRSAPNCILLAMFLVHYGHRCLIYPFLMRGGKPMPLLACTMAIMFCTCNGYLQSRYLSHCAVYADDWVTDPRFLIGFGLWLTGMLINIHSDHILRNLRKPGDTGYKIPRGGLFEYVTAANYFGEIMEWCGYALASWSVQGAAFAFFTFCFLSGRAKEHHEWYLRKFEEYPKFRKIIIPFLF

[2] = molecular target: T1, 3-oxo-5-alpha-steroid 4-dehydrogenase 1; test: Inhibition of recombinant Steroid 5-alpha-reductase type I expressed in CHO cells; format: cell-based
[3] = molecular target: T1, 3-oxo-5-alpha-steroid 4-dehydrogenase 1; test: Inhibitory activity against recombinant Steroid 5-alpha-reductase type I expressed in CHO cells; format: cell-based
[4] = molecular target: T2, 3-oxo-5-alpha-steroid 4-dehydrogenase 2 (Homo sapiens, UniProt P31213); test: Inhibitory activity against steroid 5-alpha-reductase type 2 in human prostate homogenates; format: tissue-based, Prostate gland
T2 sequence (P31213 whole entry): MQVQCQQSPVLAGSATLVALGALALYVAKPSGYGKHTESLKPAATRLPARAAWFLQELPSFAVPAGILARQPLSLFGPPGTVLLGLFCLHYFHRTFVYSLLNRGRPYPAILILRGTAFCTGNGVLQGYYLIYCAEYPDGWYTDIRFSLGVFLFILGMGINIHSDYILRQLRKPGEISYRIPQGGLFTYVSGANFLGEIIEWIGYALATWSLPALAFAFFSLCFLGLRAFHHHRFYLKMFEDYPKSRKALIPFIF
In short: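 Native 5αR-2 in total human prostate homogenate, with 50 nM testosterone so that only type 2 is active (Km 0.2 µM vs 1.7 µM for type 1). Inhibition measured at 10 µM or as IC50. Finasteride and LY191704 used as selectivity controls.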

[5] = molecular target: T1, 3-oxo-5-alpha-steroid 4-dehydrogenase 1; test: Inhibitory activity against Steroid 5-alpha-reductase type I in human scalp homogenates; format: tissue-based
In short: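 Native 5αR-1 assayed in total human scalp homogenate with testosterone at micromolar level. 10 nM finasteride was included to suppress the co-active 5αR-2, and the value is reported as IC50.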

[6] = molecular target: T3, 3-oxo-5-alpha-steroid 4-dehydrogenase 2 (Homo sapiens) (UniProt P31213); test: Inhibitory activity against steroid 5-alpha-reductase type 2 in human prostate homogenates at 10 uM; format: tissue-based; settings: Prostate gland
T3 sequence (whole entry): T2 sequence (P31213 whole entry)
In short: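 Native 5αR-2 assayed in total human prostate homogenate with 50 nM testosterone, a level below the 5αR-1 Km so only type 2 is active. Percent inhibition was measured at 10 µM inhibitor.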

[7] = molecular target: T1, 3-oxo-5-alpha-steroid 4-dehydrogenase 1; test: Inhibition constant against recombinant Steroid 5-alpha-reductase type I expressed in CHO cells; format: cell-based

Row | Compound | IC50 [1] | IC50 [2] | other results
1 | CC1=C2CC(C)c3cc(C)ccc3N2CCC1=O (configuration not stated) |  | 15.8 nM | 
2 | C[C@@H]1C(=O)C=CN2c3ccccc3CCC12 (some centres not stated) | 2700 nM |  | 
3 | CC1C(=O)C=CN2c3ccccc3CCC12 (configuration not stated) |  | 4300 nM | 
4 | CC(C)(C)NC(=O)[C@H]1CC[C@H]2[C@@H]3CC[C@H]4NC(=O)C=C[C@]4(C)[C@H]3CC[C@]12C [FINASTERIDE] |  |  | Ki [3]: 366 nM; IC50 [4]: 2.2 nM
5 | CC1=C2CCc3cc(Cl)ccc3N2CCC1=O | 7.6 nM |  | IC50 [5]: 41 nM; inhibition [6]: 20%; Ki [7]: 2.7 nM
6 | Cc1ccc2c(c1)C(C)CC1=CC(=O)CCN12 (configuration not stated) |  | 14.3 nM | 
7 | O=C1C=CN2c3ccc(Cl)cc3CCC2C1 (configuration not stated) | 459 nM |  | 
8 | C[C@H]1Cc2cc(Cl)ccc2N2C=CC(=O)CC12 (some centres not stated) | 9100 nM |  | 
9 | CC1=C2CCc3ccccc3N2CCC1=O | 185 nM |  | 
10 | Cc1ccc2c(c1)CCC1C(C)C(=O)C=CN21 (configuration not stated) |  | 312 nM | 
11 | Cc1ccc2c(c1)CCC1[C@H](C)C(=O)C=CN21 (some centres not stated) | 137 nM |  | 
12 | CN1C(=O)CC[C@@H]2c3ccc(Cl)cc3CC[C@H]21 [BEXLOSTERIDE] |  |  | IC50 [5]: 2.3 nM; inhibition [6]: 19%
13 | CC1Cc2cc(Cl)ccc2-n2ccc(=O)cc21 (configuration not stated) |  | 1880 nM | 

More lines, main results first:

Row | IC50 [1] | IC50 [2] | Compound | other results
14 | 176 nM |  | Cc1ccc2c(c1)CCC1CC(=O)C=CN21 (configuration not stated) | 
15 |  | 14.4 nM | CC1CC2=CC(=O)CCN2c2ccc(Cl)cc21 (configuration not stated) | 
16 |  | 204 nM | CC1CC(=O)C=C2CCc3cc(Cl)ccc3N21 (configuration not stated) | 
17 |  | 1400 nM | Cc1c2n(ccc1=O)-c1ccccc1CC2 | 
18 | 20 nM |  | CC1=C2CCc3cc(C)ccc3N2CCC1=O | IC50 [5]: 41 nM; inhibition [6]: 20%; Ki [7]: 5.8 nM
19 |  | 8.5 nM | CC1=C2CC(C)c3cc(Cl)ccc3N2CCC1=O (configuration not stated) | 
20 | 141 nM |  | CC1C(=O)C=CN2c3ccc(Cl)cc3CCC12 (configuration not stated) | 
21 | 188 nM |  | C[C@@H]1CC2CC(=O)C=CN2c2ccc(Cl)cc21 (some centres not stated) | 
22 | 376 nM |  | Cc1ccc2c(c1)CCC1=CC(=O)CCN12 | 
23 | 346 nM |  | CC1Cc2cc(Cl)ccc2N2CCC(=O)C=C12 (configuration not stated) | 
24 |  | 15.6 nM | CC1=C2C(C)Cc3cc(Cl)ccc3N2CCC1=O (configuration not stated) | 
